The text below walks through data of PubChem BioAssay.

Activity calls are given as the source filed them.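 The calls were made as follows, unless noted: active = NADPH fluorescence slope more negative than the mean of all samples by about 3 SD, 99.7% confidence; inactive = the rest.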

Test [1] can be described thus: inhibitors of TNFa-induced NFkB p65 translocation, primary screen, imaging, HUVEC, MLSMR starter and 10KST1 sets (AID 438;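 active = inhibition above 20% together with a positive visual image hit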;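 also: compound added about 3h40 before a 20 min TNFalpha stimulation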;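 as to inhibition: signal is the nuclear over cytoplasmic p65 intensity ratio per well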). The conditions noted are these: HUVEC TNFa-induced p65 nuclear translocation; cell count: measured here: nuclei count (cytotoxicity indicator), at 2.08 µM; inhibition: at 2 µM, stronger effect = higher value, 0% TNFa-plus-vehicle, 100% no-TNFa wells.
The nature of test [2]: endothelial E-selectin expression blockers – imaging, HUVEC, immunofluorescence, MLSMR starter and 10KST1 sets, primary screen (AID 487;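 active = visually confirmed hit in the image check and inhibition above 20%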;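 as to inhibition: signal is fraction of cell area covered by stained E-selectin grains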;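 as to nuclei count: 100% = median nuclei count of all wells on the same plate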). The conditions noted are these: HUVEC TNFalpha-induced E-selectin immunofluorescence imaging, at 2 µM; inhibition: stronger effect = higher value; nuclei count: measured here: cell number, toxicity.
A short description of test [3]: Primary imaging screen for DUSP6 inhibitors that restore phospho-Erk in transfected HeLa cells, chemical complementation (AID 609;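 active = compounds giving at least 50% inhibition in the cell-based MKP-3 phosphatase rescue imaging test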;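 as to inhibition: phospho-Erk level distribution per well compared with pooled transfected vehicle control wells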). The conditions noted are these: HeLa MKP-3 transfected, phospho-Erk imaging KS statistic, at 10 µM, cells stimulated with TPA for 15 min.
The target of test [4] is Dual specificity protein phosphatase 6 (Homo sapiens) (UniProt Q16828). The description is as above. The conditions noted are these: HeLa MKP-3 transfected, phospho-Erk imaging KS statistic; at 10 µM; stronger effect = higher value; cells stimulated with TPA for 15 min.
Sequence of Dual specificity protein phosphatase 6 (Homo sapiens) (Q16828 whole entry, looked up): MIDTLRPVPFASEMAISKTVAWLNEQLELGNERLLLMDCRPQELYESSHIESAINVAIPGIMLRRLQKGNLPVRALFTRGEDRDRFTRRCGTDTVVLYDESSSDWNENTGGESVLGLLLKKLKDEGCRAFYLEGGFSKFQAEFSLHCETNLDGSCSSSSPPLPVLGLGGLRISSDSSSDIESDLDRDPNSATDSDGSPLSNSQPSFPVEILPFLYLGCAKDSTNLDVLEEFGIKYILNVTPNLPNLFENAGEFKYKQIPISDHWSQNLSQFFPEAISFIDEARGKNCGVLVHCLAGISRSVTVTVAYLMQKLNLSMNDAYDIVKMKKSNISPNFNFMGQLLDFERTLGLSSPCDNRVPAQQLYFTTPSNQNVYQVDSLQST
Test [5] has as its target Voltage-gated potassium channel subunit beta-2 (Rattus norvegicus) (UniProt P62483). The experiment in a line: inhibitors of rat Kvbeta2 reductase activity – biochemical, NADPH fluorescence, primary screen (AID 622;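 active = fluorescence slope higher than the sample average by over 3 SD, cut at about -0.22 in these data, passing the limit was not always enough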;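 also: slope of raw intensity against log time taken from 70 to 1610 s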). The conditions noted are these: recombinant KvBeta, 4-cyanobenzaldehyde reduction, at 10 µM, stronger effect = higher value.
Test [6] shares this target. Kind of test: enhancers of rat Kvbeta2 NADPH turnover – biochemical, NADPH fluorescence, primary screen (AID 623).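 Also: fluorescence intensity change per second fitted from 20 to 320 s.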 Conditions: Recombinant KvBeta, NADPH fluorescence decrease slope, 10 min; at 10 µM; stronger effect = lower value.
The target of test [7] is Muscarinic acetylcholine receptor M4 (Homo sapiens) (UniProt P08173). The experiment in a line: M4-linked GIRK flux change, two-sided – cell-based, HEK293 M4/GIRK, thallium flux, BTC-AM, M4 allosteric agonist project, primary screen (AID 625;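 active = fluorescence slope after compound addition differing from the mean of all tested samples at 99.7% confidence, mostly higher but some lower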;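 also: thallium influx through GIRK channels coupled to M4 in HEK293 cells with BTC-AM dye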). The conditions noted are these: at 10 µM, actives lie on both sides. The method in brief:
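Material: HEK293 cells with M4 receptor and GIRK channels; Times: cells overnight at 37 °C, BTC-AM loading 1 h, reads 2 min total; Technique: kinetic BTC-AM fluorescence sampled at 1 Hz, 10 s pre-addition baseline; Read-out basis: slope over 15–24 s of trace normalized to starting intensity; Controls: carbachol positive, DMSO negative.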

A short description of test [8]: inhibitors of larval lipid processing in zebrafish, primary screen, whole organism, PED6 fluorescence, gall bladder and intestine (AID 686;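 active = a full or partial loss of lipid-probe fluorescence in the fish gall bladder, intestine or both, judged by eye; inactive = no fluorescence loss, or compound toxic to the fish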;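 also: larvae 5 to 7 days old with five fish per well; signal comes from phospholipase A2 cleavage of quenched PED6 carried via bile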). Conditions: Zebrafish larvae PED6 lipid processing, fluorescence scoring; screened at 20 µM (by protocol). A digest of the protocol: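 Incubation: overnight exposure of larvae to compound plus PED6 / Test system: live zebrafish larvae aged 5-7 days, whole organism / Amount: 5 larvae per well / Read-out basis: visual per-well fluorescence inhibition score / Signal: visual fluorescence microscopy scoring of gall bladder, gut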

A short description of test [9]: loss of swimming-algae plug formation – whole organism, Chlamydomonas reinhardtii, WT vs cilia-less mutant, absorbance, 96-well, primary screen (AID 463189;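 active = inhibition at or above 50% relative to wild type and mutant plate controls; inactive = inhibition below 50%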;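 also: 0% = wild type cc124 cells in DMSO and 100% = ciliumless bld1 mutant cells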). The conditions noted are these: Chlamydomonas reinhardtii gravitaxis, OD600 absorbance, 2 days; at 10 µM; stronger effect = higher value.
The mark [10] stands for this setting: measured here: cell density z-score.
[11] abbreviates: measured here: nuclear c-Myc green intensity z-score.
[12] abbreviates: measured here: nuclear pErk red intensity z-score, stronger effect = higher value.

Sequence of Voltage-gated potassium channel subunit beta-2 (Rattus norvegicus) (P62483 whole entry, looked up): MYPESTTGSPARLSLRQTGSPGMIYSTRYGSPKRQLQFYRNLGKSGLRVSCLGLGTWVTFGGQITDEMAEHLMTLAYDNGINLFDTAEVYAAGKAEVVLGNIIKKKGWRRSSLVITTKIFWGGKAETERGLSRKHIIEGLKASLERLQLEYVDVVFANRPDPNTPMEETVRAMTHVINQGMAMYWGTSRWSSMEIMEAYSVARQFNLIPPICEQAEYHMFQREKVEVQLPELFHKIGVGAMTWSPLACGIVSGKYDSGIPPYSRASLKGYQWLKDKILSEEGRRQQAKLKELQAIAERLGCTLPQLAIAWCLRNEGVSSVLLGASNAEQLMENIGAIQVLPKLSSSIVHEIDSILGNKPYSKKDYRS
Sequence of Muscarinic acetylcholine receptor M4 (Homo sapiens) (P08173 whole entry, looked up): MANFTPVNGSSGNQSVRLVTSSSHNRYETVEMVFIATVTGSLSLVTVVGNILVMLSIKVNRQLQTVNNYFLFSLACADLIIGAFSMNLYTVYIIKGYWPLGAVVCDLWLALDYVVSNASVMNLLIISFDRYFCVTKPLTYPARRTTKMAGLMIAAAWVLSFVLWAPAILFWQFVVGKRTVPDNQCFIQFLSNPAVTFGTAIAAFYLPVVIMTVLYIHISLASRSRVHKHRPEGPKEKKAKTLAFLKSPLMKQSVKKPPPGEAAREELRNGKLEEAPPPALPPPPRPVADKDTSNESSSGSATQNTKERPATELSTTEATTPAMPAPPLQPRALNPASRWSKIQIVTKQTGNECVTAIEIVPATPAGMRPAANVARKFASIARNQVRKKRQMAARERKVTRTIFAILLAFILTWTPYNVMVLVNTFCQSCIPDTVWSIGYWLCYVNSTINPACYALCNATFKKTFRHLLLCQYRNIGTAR

For orientation: inhibition means the drop in the measured response relative to a control, in per cent. `COc1ccc(CSc2nnc3n(C)c(=O)c4c5c(sc4n23)CCCC5)cc1`: the cell count in test [1] came to 563. For the same compound, the inhibition in [1] is -1.3% (inactive); in [2], -140% (inactive); in test [4] it was 17.8% (inactive); in [9], 1.97% (inactive). This compound displayed a nuclei count in test [2] of 184%. Further, the values for the z-score in test [3] (setting [10]), in test [3] (setting [11]) and in test [3] (setting [12]) were 0.888, -0.948 and -1.27, respectively. Further, the values for the fluorescence slope in test [5] and in [7] were -0.41 (inactive) and 0.00522 (inactive), respectively. Moreover, the NADPH fluorescence slope in test [6] is -1.6e-05 (inactive). Further, the outcome in [8] was inactive.

In the case of `COc1ccc(CC(=O)Nc2cccc(-c3nnc(-c4ccco4)o3)c2)cc1`, the cell count in test [1] amounted to 671. Besides, the inhibition in test [1] was -0.9% (inactive); in test [2] it was 6.2% (inactive); in test [4], -15.1% (inactive); in test [9], 0.83% (inactive). In [2], the nuclei count was 177%. In addition, the z-score is -0.286 in [3] (setting [10]), 1.67 in test [3] (setting [11]) and 1.63 in [3] (setting [12]). The fluorescence slope in test [5] is -0.475 (inactive); in test [7] it was 0.00587 (inactive). Further, the NADPH fluorescence slope in [6] is -8e-05 (inactive). The compound was classed as inactive in test [8].

For `Cc1cccc(C)c1OCC(=O)Nc1cccc(-c2nnc(-c3ccccc3)o2)c1`, the cell count in test [1] was found to be 634. Also, the inhibition in [1] is -2.9% (inactive); in test [2], 27.8% (inactive); in test [4] it was -9.53% (inactive); in test [9], -17.1% (inactive). This compound came in with a nuclei count in test [2] of 82.9%. Further, the z-score is -2.16 in test [3] (setting [10]), 1.5 in test [3] (setting [11]) and 0.715 in [3] (setting [12]). In addition, the fluorescence slope is -0.492 (inactive) in test [5] and 0.00887 (inactive) in [7]. The NADPH fluorescence slope in test [6] is -4.2e-05 (inactive). The call in test [8] was inactive.

As to `COc1ccc(C2NC(=O)NC(O)(C(F)(F)F)C2C(=O)c2ccc(F)cc2)cc1` (stereo unspecified), in [1], the cell count is 632. Besides, the inhibition in test [1] was 6.6% (inactive); in test [2], -68.3% (inactive); in [4] it was -0.674% (inactive); in [9] it was -6.15% (inactive). The compound also showed a nuclei count in test [2] of 159%. Also, the z-score was -1.22 in [3] (setting [10]), 1.16 in test [3] (setting [11]) and 0.887 in test [3] (setting [12]). Besides, the fluorescence slope in [5] is -0.479 (inactive); in test [7] it was 0.00666 (inactive). Besides, the NADPH fluorescence slope in test [6] was -5.2e-05 (inactive). Besides, the outcome in test [8] was inactive.

As for `O=C(C/C(=N/O)c1ccccc1O)C(F)F`, the cell count in test [1] turned out to be 454. In addition, the inhibition in [1] was -0.6% (inactive); in test [2], -48.8% (inactive); in test [4], 9.37% (inactive); in test [9], -1.93% (inactive). Further, in test [2], the nuclei count was found to be 164%. Moreover, the values for the z-score in test [3] (setting [10]), in test [3] (setting [11]) and in test [3] (setting [12]) were -0.709, 1.7 and 1.49, respectively. The fluorescence slope in [5] was -0.451 (inactive); in test [7] it was 0.0043 (inactive). Further, in test [6], the NADPH fluorescence slope is -2.7e-05 (inactive). The outcome in test [8] was inactive.

Turning to `CCOC(=O)CSc1nc(-c2ccc3c(c2)OCO3)ccc1C#N`, the cell count in [1] came out at 676. The inhibition was 4.9% (inactive) in test [1], 5.4% (inactive) in test [2], -2.91% (inactive) in [4] and -3.42% (inactive) in test [9]. This compound also gave a nuclei count in [2] of 120%. Moreover, the z-score is -0.127 in test [3] (setting [10]), -1.03 in test [3] (setting [11]) and 0.898 in [3] (setting [12]). Further, the fluorescence slope in test [5] was -0.199 (inactive); in test [7], 0.00583 (inactive). Further, in test [6], the NADPH fluorescence slope was -8.6e-07 (inactive). In test [8], the compound was called inactive.

For the compound `COc1cccc(N2CCN(C(=O)c3ccc(=O)oc3)CC2C)c1` (stereo unspecified), the cell count in [1] came to 548. Besides, the inhibition is -13.7% (inactive) in test [1], -2.6% (inactive) in test [2], -2.91% (inactive) in [4] and 13.7% (inactive) in test [9]. The compound also came in with a nuclei count in test [2] of 114%. Further, the z-score in test [3] (setting [10]) is 0.444; in [3] (setting [11]), -0.0742; in [3] (setting [12]), 1.46. The fluorescence slope is -0.418 (inactive) in test [5] and 0.00472 (inactive) in [7]. Also, the NADPH fluorescence slope in test [6] was 6.4e-07 (inactive). The compound was called inactive in test [8].
